According to the EternaBench riboswitch data:

Test system: MS2 coat protein
Test: apparent Kd, MS2 coat protein; higher = weaker binding; RNA-MaP array; FMN 200 µM where present
Method in brief: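 The titrant was SNAP-549-labelled MS2 coat protein, run from 0.7 or 1.5 nM in doubling steps to 3 µM. It was applied to designs transcribed by stalled E. coli RNA polymerase on Illumina sequencing-chip clusters, without ligand first and then with constant ligand, in 100 mM Tris-HCl pH 7.5, 80 mM KCl, 4 mM MgCl2, BSA, DTT, yeast tRNA and Tween-20. The apparent Kd is the median of filtered per-cluster binding-curve fits, with green signal normalised to red-channel RNA signal and control-cluster median Fmax.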

[1] = designed as: OFF switch for flavin mononucleotide, no ligand
[2] = ligand present: flavin mononucleotide, designed as: OFF switch for flavin mononucleotide
[3] = designed as: ON switch for flavin mononucleotide, no ligand
[4] = ligand present: flavin mononucleotide, designed as: ON switch for flavin mononucleotide

Sequence | apparent Kd [1] | apparent Kd [2] | apparent Kd [3] | apparent Kd [4]
UGAUAACAUGUAGGAUAUCCAGCAUUGACCAUCGGAGAAGGACAUGAGGAUCACCCAUGUACCGAUACAAUGGGAUAACGGAAU | 15.7 nM | 17.7 nM |  | 
GGGUACAUCAGAGGAUAUCAUGUAAAUACAUGAGGAUCACCCAUGUCGAUGGAGACAUCGGAGAUUGAGAAGGCCGAUGUACCG |  |  | 292 nM | 13.4 nM
AUGCUAGUGUGAGGAUAUUAGGCACAUGAGGAUCACCCAUGUAAGAUCAUGACGAUCACGCAUGAUAAGAAGGUACAUUAGCAU | 40 nM | 47 nM |  | 
CACGAUGAUGUAGGAUAUAUGCUGGAAUACAGCAUAGAAGGACAUGAGGAUCACCCAUGUUAAGUGCCUCCAAAUAACAUCGUG | 15.7 nM | 21.7 nM |  | 
AUUUAAAUGUCAGGAUAUGGUAGUUUAUACUUAUUAGAAGGGAUAAUUAUACUCAAGUACAUGAGGAUCACCCAUGUUAAAUCA |  |  | 21.9 nM | 21.5 nM
UGCGUGGUCACAGGAUAUGCAGGAUGAACUUUAGCAGAAGGGUGAUCAAUCAGCUCAAAACCACAUGAGGAUCACCCAUGUCUA |  |  | 31.9 nM | 92.9 nM
CGGAUGUGAGGAUAUACAUGAGGAUCACCCAUGUGUGCCAGCUAGCUGACUGGCACUUGUAGAAGGCACGUCUG | 10.8 nM | 22 nM |  | 
AAUAACAGAGGAUAUACUAUUUUAUGUGUUUAUUGUUUUAAACAUGAGGAUCACCCAUGUAGAAGGCUGAUUAA | 69.7 nM | 105 nM |  | 
GGAUGACAAAGUCAUCCAAUACGAACAUGAGGAUCACCCAUGUAGGAUAUGCAUCUCAAAGAGAUGCAGAAGGACAUGUGCCUU | 36.9 nM | 272 nM |  | 
AAGACACAUGAGGAUCACCCAUGUUAGGAUAUACGCAUGCAUGCAUGCAUGCAUGCAAGUAGAAGGAACCAUGC | 30.5 nM | 30.6 nM |  | 
CCGGAAGUACAGGAUAUCGUAUCGGAAACGAUACGAGAAGGGUAUACAUGAGGAUCACCCAUGUGUCCUACCGG | 28.7 nM | 27.9 nM |  | 
UGUUGGAGCAGAGGAUAUUACAUGAGGAUCACCCAUGUAUGAACCAAUAGCUGGAAACAGCAAUGUAAGAAGGCUGCUCCGACA | 12.1 nM | 161 nM |  | 
GUAAUGUGAGGAUAUGGUAAAGAUAAGAUGAUGAAAGAACUCCAGAAGGCACAUGAGGAUCACCCAUGUAGAUG | 26.7 nM | 107 nM |  | 
UGUGUGUGGCAGGAUAUGCAGGUAAUAAGACGGGUAGAAGGGUCUACAUGAGGAUCACCCAUGUGGCCGGUUGG | 16.1 nM | 18.2 nM |  | 
AAGAGUAGAGGAUAUACAUGAGGAUCACCCAUGUAAUCCGGAUAAGGAAGCAUGUCGUGUAGAAGGCUGCAUGA | 15.2 nM | 12.4 nM |  | 
GCACUGGAUGUAGGAUAUCAGGACGAUAAGUCCUGAGAAGGACAUGAGGAUCACCCAUGUACUCAAAACCAGUGCUAUAAUAUA | 15.6 nM | 23.8 nM |  | 
GACAGGGAUUCAGGAUAUAUUAGCCGAGGCCGAGUAGAAGGGAAAUCCUGACAUGAGGAUCACCCAUGUCGACCCGCCUUCCUU |  |  | 50.7 nM | 51.9 nM
GUCAGACGAGGAUAUAGAUUUGAUAACAUGAGGAUCACCCAUGUGAUCGAUAGAUCAGAUUUAGAAGGCGUCUGAC | 410 nM | 458 nM |  | 
UGUCGGAGCAAAGGAUAUUACAUGAGGAUCACCCAUGUAUGAACCAAUAGCUGGAAACAGCAAUGUAAGAAGGCUGCUCCGACA | 4.79 nM | 5.81 nM |  | 
UAAAGUGUGGAGGAUAUGGACCGCGCUAGUGGUCCAGAAGGUCAAACAUGAGGAUCACCCAUGUCCCGUGAUUA | 54.5 nM | 67.7 nM |  | 
GCUACUUAUUUUAAGUAUGAUUUACUAGAAGGUAGAUACAUGAGGAUCACCCAUGUUUAGAGUUCUAAGGAUAUAGUUUGUAGC |  |  | 7.81 nM | 7.57 nM
AAGAACGCAGGAUAUAUUAAGGGACAAAGAAGGAAGAAUAAACAUGAGGAUCACCCAUGUAGAAGGGCGAAGAA | 60.5 nM | 58 nM |  | 
UUGAUUCAUUCCUCCAUAAACAUGAGGAUCACCCAUGUAAGUGAGGAUAUAGUUGGAGUAGUAUACUAGAAGGCACUUAGAUAU | 12.3 nM | 9.75 nM |  | 
UGCUGGCAAGGAUAUACUCGGGAUGCUAGUCGCGCGGUUGCACAUGAGGAUCACCCAUGUAGAAGGUGUCUGUG | 195 nM | 160 nM |  | 
AACAUGUCAGGAUAUAUGACAUGGCUCUUCGGAGCAAGCUCAUAGAAGGGACAUGAGGAUCACCCAUGUAGAGC | 21.1 nM | 25.2 nM |  | 
CGAUAUAUGAAGGGCGAAAGCCCACAUGAGGAUCACCCAUGUAGAAGGCGGGCCGCAACGCGGCCCGAGGAUAUAUAGUAUACA | 8.05 nM | 8.84 nM |  | 
GGGAGUCUACAUGAGGAUCACCCAUGUGGUCCAGCAGGAACACAGGAUAUCCAAUGAGAUUCUCGGGAGAAGGGUGAAUGCUUA |  |  | 107 nM | 174 nM
ACGCUUUAUGUAGGAUAUUCAGAGAAAGAGAAAGAAGAAGGACAUGAGGAUCACCCAUGUAAGAAGUAGAUAGAGAUGAUACAU | 76.4 nM | 66.1 nM |  | 

Sequence | apparent Kd [1] | apparent Kd [2] | apparent Kd [3] | apparent Kd [4]
GCGGUACAUGAGGAUCACCCAUGUCAGGAUAUCCGCUGUUUGUCGUUUGGCGGGCGGUGGAGAAGGGACCUCGC | 90 nM | 93 nM |  | 
AAGAAGUCAGGAUAUGCAUGGCGGGACUUGCGUCGUGGCGUGCAGAAGGGACAUGAGGAUCACCCAUGUAAAGU | 49 nM | 45.4 nM |  | 
GGACGUCACAUUUACAUGAGGAUCACCCAUGUCUCUUGACAUGAGGAUAUGUAUACGAAUCGUAUACAGAAGGCAUGGACGUCC |  |  | 1100 nM | 153 nM
AGGGAGUGAGGAUAUGCUGCUCGUCACUUGCGUGAUGAGUAGCAGAAGGUACAUGAGGAUCACCCAUGUAAAGA | 34.5 nM | 22.2 nM |  | 
GGAAUAAAUGCAGGAUAUACGUGGAAAGCCCUCAACAUGAGGAUCACCCAUGUAGAAGGGCAUCUCCCGACCGAAGCGGAUCUC | 4.41 nM | 4.82 nM |  | 
GGAAAUUAGCAAGGAUAUCGGCUUACUAUAACUUUAUGCCCUGGGACAUGAGGAUCACCCAUGUACGAGAAGGUGCUAACUACA | 23.6 nM | 36.9 nM |  | 
GGCUUGCAGCUAGGAUAUGGGCGAUCACAUGAGGAUCACCCAUGUCAACAUCAAAACAAGAUUAACCAGAAGGAGCCGCGGGUU |  |  | 50.6 nM | 153 nM
CCUCAUGGUCGAGGAUAUAUAACGUGGAACGUAAUAGAAGGCGACAUGAGGAUCACCCAUGUAGCGUCCACUGGAGUCGCGCGG | 119 nM | 62.2 nM |  | 
AUGAGUAAAGCAGGAUAUCUAUUGUCUCAGUAACAUGAGGAUCACCCAUGUAGAGAAGGGCUAAGUCUUACUCUUCGGAGAUGA | 12.3 nM | 13.4 nM |  | 
UUUGUACAUGAGGAUCACCCAUGUGAGGAUAUGCUUUAUUAUUAUUAUUAUUAUUAUUGCAGAAGGCACGUUGU | 69.7 nM | 98.2 nM |  | 
GCGUACAUAUCAGGAUAUCAUUGAAUGGAUUAACACAGUGAAUACAUGAGGAUCACCCAUGUGCUUGAGAAGGGAUUACUACGC | 11.1 nM | 10.4 nM |  | 
GCCGGGUCAGGAUAUGGGCCCGGGCCCGAAAGGGCCCGGGCCCAGAAGGGACAUGAGGAUCACCCAUGUCCGGC | 19.5 nM | 16.5 nM |  | 
CUAUUCCGAGGAUAUACAUGAGGAUCACCCAUGUCGGGCCUCUGCGUUUAGCGCGUAAGUAGAAGGUGGGUUUC | 31 nM | 32.9 nM |  | 
AUACAUGAGGAUCACCCAUGUAAUUAAUUAACUUGUAAGAUCAAGGAUAUCAGCUCGAUUAGAGCUGAGAAGGUGAUCACAUGU |  |  | 260 nM | 253 nM
UUAAAUCAUGUAGGAUAUGCAUGGCGAAGCUACGCAGAAGGACAUGAGGAUCACCCAUGUUCUGGCUACCGGAUACGGUGGCAA | 20.6 nM | 83.6 nM |  | 
GCGAAUUAGUGAGGAUAUACAUAAUUUAUAACUGUAGAAGGCACAAACCUCAAGACAUGAGGAUCACCCAUGUGGUAUUACGCU | 112 nM | 281 nM |  | 
AACAAAGACACAGGAUAUCCACAAAUACAUGAGGAUCACCCAUGUUCGAAAGGAGAAGGGUGGCACCGGUACAAUCUGGUUAUC |  |  | 275 nM | 89.3 nM
AUCAGCUCGUGAGGAUAUACAUCACUGCUUCGGCAGUGUGGUAAGGUCACAUGAGGAUCACCCAUGUAGAAGGCACGAGCUGAU | 13.1 nM | 279 nM |  | 
UGUAUUAUCGGAGGAUAUCGAUAUCAAACAUGAGGAUCACCCAUGUUGAGGAUCACCCAUGUCCACGAGAAGGCCGGCGUACUC |  |  | 25.7 nM | 26.4 nM
ACUUGUGAAGGAUAUACUGGCGACAUGCGCUCAACACGCGCACAUGAGGAUCACCCAUGUAGAAGGUCAAACAU | 24.7 nM | 34.8 nM |  | 
ACGGAACAUGAGGAUCACCCAUGUAUCUGAGAUAUGGUCUCGCAGGAUAUUCAGAGAAGCCAAUCGGAGAAGGGUGACACCAAA |  |  | 36.6 nM | 19.6 nM
CCUCCACAUGAGGAUCACCCAUGUCAGGAUAUCGUGUGCGCGUUUUCGGUCUUUCGUGCGAGAAGGGACGUCUG | 36.9 nM | 35 nM |  | 
AGUAAGAUGCAGAAGGUGUUAGCUAGAGCUACGACAUGAGGAUCACCCAUGUACUAGAAAACGUACAAGGAUAUGCAUCUUACA |  |  | 7.36 nM | 5.98 nM
UUGUUACGAUUAGGAUAUUAUAGAUUGAAUAGUAUGAUUUACAUGAGGAUCACCCAUGUUACAUUUAAGAAGGAAUCGAAUUAU | 21.1 nM | 16.9 nM |  | 
UUAAUUAAUUAAGCGCAAGAUCACAUGAGGAUCACCCAUGUAUAGGAUAUCAGCUCGAUUAGAGCUGAGAAGGAUACAUAGCGC | 203 nM | 568 nM |  | 
GACCGUCACAAUAACCGGUUGAACGAGGAUAUGAUCACUGGGCCUGCACAUGAGGAUCACCCAUGUCAGAAGGCGUUCAGUCCC | 5.53 nM | 16.4 nM |  | 
GUGGGACAUGAGGAUCACCCAUGUGGGAGGGAACGAGGAUAUGUGAGGAGCGAGAAGUGAACAGAAGGCGUGGUUG |  |  | 82.8 nM | 51.4 nM
